Consider 50 molecules from PubChem BioAssay AID488936 (Broad Institute, 2010).

The structures appear in SMILES notation. Calls of active or inactive are those of the source.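 How the source made its calls: active means compounds lowering caspase luminescence whose fitted AC50 is at most ten times their top valid dose; inconclusive means flat partial inhibition or a poor quality curve fit; inactive means the rest.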

The nature of the experiment: suppressors of cytokine-driven caspase-3/7 activity, dose response, orthogonal assay for beta-cell apoptosis inhibitor project, INS-1E rat cells, dry powder, set 2 (AID 488936). The conditions noted are these: INS-1E cytokine-induced caspase-3/7 luminescence, 48 h. An outline of the steps:
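Assay system: rat INS-1E insulinoma cells. Also added: IFN-gamma, TNF-alpha and IL-1β cytokine cocktail. Timing: 48 h cytokine plus compound exposure, then 1 h reagent, room temperature. Technique: Caspase-Glo 3/7 luminescence. Read-out: Caspase-3/7 IC50 from dose-response. Control set: SAHA positive control.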

As to `COc1ccc(S(=O)(=O)N(C)C[C@@H]2Oc3c(cccc3N(C)C)C(=O)N([C@@H](C)CO)C[C@H]2C)cc1`, the activity change, negative = inhibition (at 23.5 µM (top of the series)) was -4.48% (inactive).
Take `COc1ccc(S(=O)(=O)N(C)C[C@@H]2Oc3c(NC(=O)c4nc5ccccc5s4)cccc3C(=O)N([C@@H](C)CO)C[C@H]2C)cc1`: the activity change, negative = inhibition (at 26 µM (top of the series)) was -4.53% (inactive).
For the molecule `COc1ccc(S(=O)(=O)N(C)C[C@@H]2Oc3c(NC(=O)NC4CCCCC4)cccc3C(=O)N([C@@H](C)CO)C[C@H]2C)cc1`, the activity change, negative = inhibition (at 26 µM (top of the series)) was -7.02% (inactive).
The same measure, in the same setting: next, `C[C@@H]1CN([C@@H](C)CO)C(=O)c2cccc(NC(=O)Nc3cccc4ccccc34)c2O[C@H]1CN(C)CC1CC1`: -6.43% (inactive); `COc1ccc(S(=O)(=O)N(C)C[C@@H]2Oc3c(NC(=O)Nc4ccccc4)cccc3C(=O)N([C@H](C)CO)C[C@H]2C)cc1`: -7.43% (inactive).
Turning to `COc1ccc(S(=O)(=O)N(C)C[C@@H]2Oc3c(NC(=O)C4CCOCC4)cccc3C(=O)N([C@@H](C)CO)C[C@H]2C)cc1`, the activity change, negative = inhibition (at 23.5 µM (top of the series)) was -8.46% (inactive).
Turning to `C[C@@H]1CN([C@@H](C)CO)C(=O)c2cccc(NC(=O)Nc3cccc4ccccc34)c2O[C@H]1CN(C)S(=O)(=O)c1ccc(F)cc1`, where the note is “at 26 µM (top of the series)”, the activity change, negative = inhibition is 4.91% (inactive).
On the same count and under the same terms, next, `COc1ccc(S(=O)(=O)N(C)C[C@@H]2Oc3c(NS(=O)(=O)c4cn(C)cn4)cccc3C(=O)N([C@@H](C)CO)C[C@H]2C)cc1`: -6.15% (inactive).
Still for that read-out and setting: next, `Cc1ccc(S(=O)(=O)N(C)C[C@@H]2Oc3c(NC(=O)Nc4cccc5ccccc45)cccc3C(=O)N([C@@H](C)CO)C[C@H]2C)cc1`: 11.5% (inactive); `Cc1noc(C)c1NC(=O)N(C)C[C@@H]1Oc2c(NC(=O)Nc3cccc4ccccc34)cccc2C(=O)N([C@@H](C)CO)C[C@H]1C`: -0.569% (inactive); `C[C@@H]1CN([C@@H](C)CO)C(=O)c2cccc(NC(=O)Nc3cccc4ccccc34)c2O[C@H]1CN(C)S(=O)(=O)c1ccc(OC(F)(F)F)cc1`: 100% (inactive).
With `COc1ccc(S(=O)(=O)N(C)C[C@@H]2Oc3c(NS(C)(=O)=O)cccc3C(=O)N([C@@H](C)CO)C[C@H]2C)cc1`, the activity change, negative = inhibition (at 26 µM (top of the series)) is -6.62% (inactive).
Regarding `COc1ccc(S(=O)(=O)N(C)C[C@@H]2Oc3c(NC(=O)Nc4cccc5ccccc45)cccc3C(=O)N([C@@H](C)CO)C[C@H]2C)cc1OC`, the activity change, negative = inhibition (at 26 µM (top of the series)) is -11.6% (inactive).
Turning to `COc1ccc(S(=O)(=O)N(C)C[C@@H]2Oc3c(NC(=O)C4CC4)cccc3C(=O)N([C@@H](C)CO)C[C@H]2C)cc1`, the activity change, negative = inhibition (at 23.5 µM (top of the series)) was -6.93% (inactive).
As for `C[C@@H]1CN([C@@H](C)CO)C(=O)c2cccc(NC(=O)Nc3cccc4ccccc34)c2O[C@H]1CN(C)C(=O)Nc1ccc(F)cc1`, under “at 26 µM (top of the series)”, the activity change, negative = inhibition was 19.9% (inactive).
`C[C@@H]1CN([C@@H](C)CO)C(=O)c2cccc(NC(=O)Nc3cccc4ccccc34)c2O[C@H]1CN(C)S(=O)(=O)c1cccs1`: the activity change, negative = inhibition (at 26 µM (top of the series)) is 4.63% (inactive).
On the same count and under the same terms, to `Cc1ccc(S(=O)(=O)N(C)C[C@@H]2Oc3c(NC(=O)Nc4ccc(F)cc4)cccc3C(=O)N([C@H](C)CO)C[C@H]2C)cc1` belongs -5.96% (inactive); to `COc1ccc(S(=O)(=O)N(C)C[C@@H]2Oc3c(NC(=O)c4ccc(-c5nccs5)cc4)cccc3C(=O)N([C@@H](C)CO)C[C@H]2C)cc1`, 6.99% (inactive).
Still for that read-out and setting: to `C[C@@H]1CN([C@@H](C)CO)C(=O)c2cccc(NC(=O)Nc3cccc4ccccc34)c2O[C@H]1CN(C)S(=O)(=O)c1cn(C)cn1` belongs -1.53% (inactive); to `COc1ccc(NC(=O)N(C)C[C@@H]2Oc3c(NC(=O)Nc4cccc5ccccc45)cccc3C(=O)N([C@@H](C)CO)C[C@H]2C)cc1`, 18.3% (inactive).
In the case of `COc1ccc(S(=O)(=O)N(C)C[C@@H]2Oc3c(NC(=O)Nc4cccc5ccccc45)cccc3C(=O)N([C@H](C)CO)C[C@@H]2C)cc1`, the activity change, negative = inhibition (at 26 µM (top of the series)) is -4.27% (inactive).
Still for that read-out and setting: to `COc1ccc(S(=O)(=O)N(C)C[C@@H]2Oc3c(NC(=O)Nc4cccc5ccccc45)cccc3C(=O)N([C@@H](C)CO)C[C@H]2C)cc1Cl` belongs 12.6% (inactive); to `Cc1ccc(S(=O)(=O)N(C)C[C@@H]2Oc3c(NC(=O)Nc4ccccc4)cccc3C(=O)N([C@@H](C)CO)C[C@H]2C)cc1`, -11.7% (inactive).
Consider `COc1ccc(S(=O)(=O)N(C)C[C@@H]2Oc3c(NS(=O)(=O)c4ccc(F)cc4)cccc3C(=O)N([C@@H](C)CO)C[C@H]2C)cc1`, for which the activity change, negative = inhibition (at 26 µM (top of the series)) was -9.27% (inactive).
With `COc1ccc(S(=O)(=O)N(C)C[C@@H]2Oc3c(NC(=O)Nc4cccc5ccccc45)cccc3C(=O)N(C(C)C)C[C@H]2C)cc1`, the activity change, negative = inhibition (at 26 µM (top of the series)) was -6.92% (inactive).
Same read-out and setting: next, `COc1ccc(S(=O)(=O)N(C)C[C@H]2Oc3c(NC(=O)Nc4cccc5ccccc45)cccc3C(=O)N([C@H](C)CO)C[C@@H]2C)cc1`: 3.23% (inactive); `COc1ccc(S(=O)(=O)N(C)C[C@@H]2Oc3c(NC(=O)c4ccncc4)cccc3C(=O)N([C@@H](C)CO)C[C@H]2C)cc1`: -4.94% (inactive).
Same read-out and setting: next, `COc1ccc(S(=O)(=O)N(C)C[C@H]2Oc3c(NC(=O)Nc4cccc5ccccc45)cccc3C(=O)N([C@H](C)CO)C[C@H]2C)cc1`: -14.4% (inactive); `COc1ccc(S(=O)(=O)N(C)C[C@@H]2Oc3c(NC(=O)Nc4cccc5ccccc45)cccc3C(=O)N([C@@H](C)CO)C[C@H]2C)cc1`: -10.2% (inactive); `COc1ccc(S(=O)(=O)N(C)C[C@@H]2Oc3c(NC(=O)Nc4ccc(F)cc4)cccc3C(=O)N([C@H](C)CO)C[C@H]2C)cc1`: -6.01% (inactive).
On to `C[C@@H]1CN([C@@H](C)CO)C(=O)c2cccc(NC(=O)Nc3cccc4ccccc34)c2O[C@H]1CN(C)C(=O)Nc1ccccc1`, for which the activity change, negative = inhibition (at 23.5 µM (top of the series)) was 14.9% (inactive).
As to `C[C@@H]1CN([C@@H](C)CO)C(=O)c2cccc(NC(=O)Nc3ccccc3)c2O[C@H]1CN(C)S(=O)(=O)c1ccc(Cl)cc1`, the activity change, negative = inhibition (at 26 µM (top of the series)) is -7.25% (inactive).
As for `C[C@@H]1CN([C@@H](C)CO)C(=O)c2cccc(NC(=O)Nc3cccc4ccccc34)c2O[C@H]1CN(C)C(=O)Nc1ccc(C(F)(F)F)cc1`, the activity change, negative = inhibition (at 23.5 µM (top of the series)) is 45.3% (inactive).
As for `C[C@@H]1CN([C@H](C)CO)C(=O)c2cccc(NC(=O)Nc3cccc4ccccc34)c2O[C@H]1CN(C)S(=O)(=O)c1ccc(Cl)cc1`, for the setting “at 26 µM (top of the series)”, the activity change, negative = inhibition was -4.82% (inactive).
The same measure, in the same setting: to `COc1ccc(S(=O)(=O)N(C)C[C@@H]2Oc3c(NC(=O)Nc4ccc(C(F)(F)F)cc4)cccc3C(=O)N([C@@H](C)CO)C[C@H]2C)cc1` belongs 13.3% (inactive).
In the case of `COc1ccc(S(=O)(=O)N(C)C[C@@H]2Oc3c(NC(=O)c4cnccn4)cccc3C(=O)N([C@@H](C)CO)C[C@H]2C)cc1`, the activity change, negative = inhibition (at 26 µM (top of the series)) is -2.35% (inactive).
As to `Cc1ccc(S(=O)(=O)N(C)C[C@@H]2Oc3c(NC(=O)Nc4ccc(F)cc4)cccc3C(=O)N([C@@H](C)CO)C[C@H]2C)cc1`, where the note is “at 26 µM (top of the series)”, the activity change, negative = inhibition was -11% (inactive).
Consider `Cc1ccc(S(=O)(=O)N(C)C[C@@H]2Oc3c(NC(=O)Nc4cccc5ccccc45)cccc3C(=O)N([C@H](C)CO)C[C@H]2C)cc1`, for which the activity change, negative = inhibition (at 23.5 µM (top of the series)) was -12.7% (inactive).
Regarding `COc1ccc(S(=O)(=O)N(C)C[C@@H]2Oc3c(NC(=O)C4CCCCC4)cccc3C(=O)N([C@@H](C)CO)C[C@H]2C)cc1`, the activity change, negative = inhibition (at 26 µM (top of the series)) was -7.12% (inactive).
Same read-out and setting: next, `C[C@@H]1CN([C@@H](C)CO)C(=O)c2cccc(NC(=O)Nc3ccc(F)cc3)c2O[C@H]1CN(C)S(=O)(=O)c1ccc(Cl)cc1`: -5.69% (inactive); `COc1ccc(S(=O)(=O)N(C)C[C@@H]2Oc3c(NC(=O)Nc4cccc5ccccc45)cccc3C(=O)N([C@@H](C)CO)C[C@H]2C)c(OC)c1`: -12.9% (inactive); `C[C@@H]1CN([C@@H](C)CO)C(=O)c2cccc(NC(=O)Nc3cccc4ccccc34)c2O[C@H]1CN(C)S(=O)(=O)c1ccc(Cl)cc1`: 6.46% (inactive).
On the same count and under the same terms, next, `COc1ccc(S(=O)(=O)N(C)C[C@@H]2Oc3c(NC(=O)Nc4c(C)noc4C)cccc3C(=O)N([C@@H](C)CO)C[C@H]2C)cc1`: -11.7% (inactive).
Consider `C[C@@H]1CN([C@H](C)CO)C(=O)c2cccc(NC(=O)Nc3ccc(F)cc3)c2O[C@H]1CN(C)S(=O)(=O)c1ccc(Cl)cc1`, for which the activity change, negative = inhibition (at 26 µM (top of the series)) was 10.4% (inactive).
Still for that read-out and setting: to `COc1ccc(S(=O)(=O)N(C)C[C@@H]2Oc3c(NC(=O)Nc4cccc5ccccc45)cccc3C(=O)N([C@@H](C)CO)C[C@@H]2C)cc1` belongs -6.51% (inactive).
On to `COc1ccc(S(=O)(=O)N(C)C[C@@H]2Oc3c(NC(=O)Nc4ccc(F)cc4)cccc3C(=O)N([C@@H](C)CO)C[C@H]2C)cc1`, for which, where the note is “at 23.5 µM (top of the series)”, the activity change, negative = inhibition is -9.69% (inactive).
With `C[C@@H]1CN([C@@H](C)CO)C(=O)c2cccc(NC(=O)Nc3cccc4ccccc34)c2O[C@H]1CN(C)S(=O)(=O)c1ccc2c(c1)OCC2`, the activity change, negative = inhibition (at 26 µM (top of the series)) is 3.67% (inactive).
The same measure, in the same setting: next, `C[C@@H]1CN([C@@H](C)CO)C(=O)c2cccc(NC(=O)Nc3cccc4ccccc34)c2O[C@H]1CN(C)S(=O)(=O)c1ccc2c(c1)oc(=O)n2C`: 0.941% (inactive); `COc1ccc(S(=O)(=O)N(C)C[C@@H]2Oc3c(NC(=O)c4cccc5ccccc45)cccc3C(=O)N([C@@H](C)CO)C[C@H]2C)cc1`: -10.7% (inactive); `COc1ccc(S(=O)(=O)Nc2cccc3c2O[C@@H](CN(C)S(=O)(=O)c2ccc(OC)cc2)[C@H](C)CN([C@@H](C)CO)C3=O)cc1`: -1.2% (inactive).
